Columns and labels:
[1] = molecular target: T1, Voltage-dependent T-type calcium channel subunit alpha-1G (Homo sapiens, UniProt O43497); experiment: Antagonist activity at T type calcium channel alpha1G expressed in HEK293 cells assessed as inhibition of peak currents at 10 uM by whole-cell patch-clamp method; format: functional, cell-based
[2] = molecular target: T1, Voltage-dependent T-type calcium channel subunit alpha-1G; experiment: Antagonist activity at T type calcium channel alpha1G expressed in HEK293 cells assessed as inhibition of peak currents at 1 uM by whole-cell patch-clamp method; format: functional, cell-based
[3] = molecular target: T1, Voltage-dependent T-type calcium channel subunit alpha-1G; experiment: Antagonist activity at T type calcium channel alpha1G expressed in HEK293 cells assessed as inhibition of peak currents by whole-cell patch-clamp method; format: functional, cell-based
Method in brief: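 Whole-cell patch clamp on HEK293 cells expressing alpha1G. External solution contained 140 mM NaCl, CaCl2, 10 mM Hepes and 10 mM glucose at pH 7.4. Pipettes were 3–4 MΩ, with Mg-ATP in the internal solution. Currents were evoked every 15 s by a 50 ms step from −100 to −30 mV. IC50 came from dose–response fits of peak current inhibition.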

[4] = Inhibition of L type calcium channel at 1 uM
[5] = AUC (0 to t) in mouse brain at 50 mg/kg, po; format: ADME, organism-based; set-up: dose 50 mg/kg, route oral
Method in brief: (§1)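 Single oral gavage dose of 50 mg/kg to mice. Vehicle was DMA/Cremophor EL/PBS (10/10/80 v/v %). Plasma and brain were sampled. AUC0–t was calculated by the linear trapezoidal rule, and brain/plasma ratio was taken as AUCbrain/AUCplasma.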

[6] = Metabolic stability in mouse liver; format: ADME, tissue-based; details: liver (preparation not stated)
[7] = AUC (0 to t) in mouse plasma at 50 mg/kg, po; format: ADME, organism-based; set-up: dose 50 mg/kg, route oral; method in brief: as §1
[8] = Cmax in mouse brain at 50 mg/kg, po; format: ADME, organism-based; set-up: dose 50 mg/kg, route oral; method in brief: as §1
[9] = Ratio of Cmax for mouse brain to Cmax for mouse plasma at 50 mg/kg, po; format: ADME, organism-based; set-up: dose 50 mg/kg, route oral
[10] = Tmax in mouse brain at 50 mg/kg, po; format: ADME, organism-based; set-up: dose 50 mg/kg, route oral; method in brief: as §1
[11] = molecular target: T1, Voltage-dependent T-type calcium channel subunit alpha-1G; experiment: Antagonist activity at T type calcium channel alpha1G expressed in HEK293 cells assessed as inhibition of peak currents by whole-cell patch-clamp method
[12] = Tmax in mouse plasma at 50 mg/kg, po; format: ADME, organism-based; set-up: dose 50 mg/kg, route oral; method in brief: as §1
[13] = Cmax in mouse plasma at 50 mg/kg, po; format: ADME, organism-based; set-up: dose 50 mg/kg, route oral; method in brief: as §1
[14] = Ratio of IC50 for human ERG channel to IC50 for T type calcium channel alpha1G
[15] = Selectivity for T type calcium channel alpha1G over L type calcium channel
[16] = Ratio of AUC (0 to t) for mouse brain to AUC (0 to t) for mouse plasma at 50 mg/kg, po; format: ADME, organism-based; set-up: dose 50 mg/kg, route oral
Method in brief: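 Mice got a single oral 50 mg/kg dose in DMA/Cremophor EL/PBS (10/10/80 v/v %). Plasma and brain levels were measured to give Tmax, Cmax and AUC0–t, with AUC by the linear trapezoidal rule. Brain/plasma ratio taken from the brain and plasma parameters (B/P = AUC_brain/AUC_plasma).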

[17] = molecular target: Voltage-gated inwardly rectifying potassium channel KCNH2 (Homo sapiens, UniProt Q12809); experiment: Inhibition of human ERG channel
Chain of Voltage-gated inwardly rectifying potassium channel KCNH2 (Q12809 whole entry): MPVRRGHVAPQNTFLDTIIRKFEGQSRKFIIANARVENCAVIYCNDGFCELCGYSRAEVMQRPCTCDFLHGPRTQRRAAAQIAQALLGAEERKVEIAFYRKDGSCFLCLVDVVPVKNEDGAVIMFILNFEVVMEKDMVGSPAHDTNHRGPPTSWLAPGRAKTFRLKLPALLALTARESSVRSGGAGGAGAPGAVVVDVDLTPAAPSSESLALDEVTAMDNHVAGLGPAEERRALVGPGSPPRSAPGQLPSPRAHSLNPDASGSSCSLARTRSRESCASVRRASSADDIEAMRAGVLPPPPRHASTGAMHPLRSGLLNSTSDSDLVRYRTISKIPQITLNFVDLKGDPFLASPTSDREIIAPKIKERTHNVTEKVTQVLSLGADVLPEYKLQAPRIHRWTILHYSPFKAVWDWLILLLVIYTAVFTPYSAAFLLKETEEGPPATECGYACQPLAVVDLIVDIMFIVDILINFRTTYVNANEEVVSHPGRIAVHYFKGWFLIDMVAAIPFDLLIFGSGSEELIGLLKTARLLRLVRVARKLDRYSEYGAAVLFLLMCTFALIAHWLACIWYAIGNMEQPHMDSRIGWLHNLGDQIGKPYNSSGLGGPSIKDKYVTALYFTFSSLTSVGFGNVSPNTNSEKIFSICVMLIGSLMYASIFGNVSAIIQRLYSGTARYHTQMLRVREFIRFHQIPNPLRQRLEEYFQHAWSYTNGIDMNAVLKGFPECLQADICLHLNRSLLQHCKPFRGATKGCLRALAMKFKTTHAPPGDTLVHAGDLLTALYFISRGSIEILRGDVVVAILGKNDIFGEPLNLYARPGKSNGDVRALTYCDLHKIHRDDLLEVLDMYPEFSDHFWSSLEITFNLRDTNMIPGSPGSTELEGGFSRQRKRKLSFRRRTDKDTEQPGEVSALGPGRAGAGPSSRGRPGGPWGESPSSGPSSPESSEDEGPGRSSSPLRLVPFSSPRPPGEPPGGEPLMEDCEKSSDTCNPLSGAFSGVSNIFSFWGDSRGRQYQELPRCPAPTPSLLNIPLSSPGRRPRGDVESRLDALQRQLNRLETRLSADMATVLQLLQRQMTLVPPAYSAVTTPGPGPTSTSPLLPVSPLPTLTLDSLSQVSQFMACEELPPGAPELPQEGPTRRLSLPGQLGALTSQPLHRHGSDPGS

T1 sequence (O43497 whole entry): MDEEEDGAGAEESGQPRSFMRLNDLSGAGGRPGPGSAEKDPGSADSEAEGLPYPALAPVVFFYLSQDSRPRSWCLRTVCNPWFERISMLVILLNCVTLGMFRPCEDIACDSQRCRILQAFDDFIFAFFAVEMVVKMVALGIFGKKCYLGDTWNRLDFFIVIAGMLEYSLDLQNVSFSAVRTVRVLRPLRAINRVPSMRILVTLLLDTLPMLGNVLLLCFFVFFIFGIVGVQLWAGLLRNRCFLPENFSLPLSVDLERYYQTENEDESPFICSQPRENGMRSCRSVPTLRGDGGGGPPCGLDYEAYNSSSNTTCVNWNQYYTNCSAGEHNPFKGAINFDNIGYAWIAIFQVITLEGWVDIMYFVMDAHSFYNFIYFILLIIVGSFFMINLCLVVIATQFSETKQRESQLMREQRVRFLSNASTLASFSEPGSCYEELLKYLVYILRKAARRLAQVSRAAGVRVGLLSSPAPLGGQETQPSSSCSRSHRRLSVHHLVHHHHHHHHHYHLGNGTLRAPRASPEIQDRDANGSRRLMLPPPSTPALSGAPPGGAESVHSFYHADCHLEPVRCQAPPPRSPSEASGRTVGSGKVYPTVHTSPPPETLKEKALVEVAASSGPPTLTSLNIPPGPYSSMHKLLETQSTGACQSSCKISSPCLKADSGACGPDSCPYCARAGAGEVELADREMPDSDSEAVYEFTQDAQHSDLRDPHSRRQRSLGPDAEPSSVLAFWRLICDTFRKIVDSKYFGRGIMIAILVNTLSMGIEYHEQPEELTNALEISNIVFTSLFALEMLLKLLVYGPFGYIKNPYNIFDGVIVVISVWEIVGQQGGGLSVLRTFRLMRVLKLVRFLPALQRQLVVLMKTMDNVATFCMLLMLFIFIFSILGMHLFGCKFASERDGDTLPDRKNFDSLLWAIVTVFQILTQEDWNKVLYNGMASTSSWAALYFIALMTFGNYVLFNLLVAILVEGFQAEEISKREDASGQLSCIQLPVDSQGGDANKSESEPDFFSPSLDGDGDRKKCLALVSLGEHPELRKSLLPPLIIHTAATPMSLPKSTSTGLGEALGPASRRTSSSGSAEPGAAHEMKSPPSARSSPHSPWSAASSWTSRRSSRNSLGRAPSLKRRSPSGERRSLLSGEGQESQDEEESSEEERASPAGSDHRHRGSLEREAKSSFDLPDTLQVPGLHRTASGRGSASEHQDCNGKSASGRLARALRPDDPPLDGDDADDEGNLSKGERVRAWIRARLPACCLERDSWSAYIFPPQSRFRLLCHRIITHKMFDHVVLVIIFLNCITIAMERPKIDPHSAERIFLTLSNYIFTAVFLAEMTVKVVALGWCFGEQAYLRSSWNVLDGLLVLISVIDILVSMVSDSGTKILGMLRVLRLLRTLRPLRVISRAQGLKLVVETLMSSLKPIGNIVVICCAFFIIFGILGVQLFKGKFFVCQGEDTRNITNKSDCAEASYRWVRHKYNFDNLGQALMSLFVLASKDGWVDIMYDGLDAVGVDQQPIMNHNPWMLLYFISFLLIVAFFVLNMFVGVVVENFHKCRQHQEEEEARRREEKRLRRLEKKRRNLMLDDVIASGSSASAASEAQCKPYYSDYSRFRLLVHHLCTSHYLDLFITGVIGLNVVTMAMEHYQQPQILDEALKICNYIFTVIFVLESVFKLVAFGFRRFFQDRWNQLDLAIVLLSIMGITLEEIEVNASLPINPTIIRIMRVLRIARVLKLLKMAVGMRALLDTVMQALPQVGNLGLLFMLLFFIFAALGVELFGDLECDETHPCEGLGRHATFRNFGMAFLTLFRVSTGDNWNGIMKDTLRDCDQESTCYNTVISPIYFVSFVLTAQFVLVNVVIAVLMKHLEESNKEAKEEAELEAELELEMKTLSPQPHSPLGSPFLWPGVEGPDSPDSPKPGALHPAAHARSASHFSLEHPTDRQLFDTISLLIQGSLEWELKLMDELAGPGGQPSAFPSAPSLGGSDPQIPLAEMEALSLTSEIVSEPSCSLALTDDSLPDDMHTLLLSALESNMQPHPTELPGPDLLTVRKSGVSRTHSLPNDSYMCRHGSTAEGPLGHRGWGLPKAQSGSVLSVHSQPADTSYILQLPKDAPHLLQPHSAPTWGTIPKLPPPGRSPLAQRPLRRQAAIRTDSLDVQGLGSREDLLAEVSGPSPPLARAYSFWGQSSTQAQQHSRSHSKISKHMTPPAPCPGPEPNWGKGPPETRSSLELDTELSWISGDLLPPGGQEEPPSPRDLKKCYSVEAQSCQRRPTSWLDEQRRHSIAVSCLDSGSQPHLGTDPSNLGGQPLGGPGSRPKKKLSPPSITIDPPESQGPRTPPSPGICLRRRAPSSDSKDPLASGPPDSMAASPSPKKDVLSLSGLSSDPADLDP

Structure (SMILES): COC(=O)C(CCCN1CCN(Cc2cccc(C)c2)CC1)(c1ccc(Br)cc1)C(C)C (stereo not drawn)
- inhibition [1]: 94.9%

Structure (SMILES): COC(=O)C(CCCN1CCN(Cc2cccc(F)c2)CC1)(c1ccc(Br)cc1)C(C)C (stereo not drawn)
- inhibition [1]: 89.3%

Structure (SMILES): CCOC(=O)C(CCCN1CCN(Cc2ccc(OC)cc2)CC1)(c1ccccc1)C(C)C (stereo not drawn)
- inhibition [1]: 96.3%

Structure (SMILES): COC(=O)C(CCCN(C)CCCc1nc2cc(OC)ccc2[nH]1)(c1ccc(OC)cc1)C(C)C (stereo not drawn)
- inhibition [1]: 91.7%

Structure (SMILES): CCOC(=O)C(CCCN1CCN(Cc2ccc(F)cc2)CC1)(c1ccccc1)C(C)C (stereo not drawn)
- inhibition [1]: 94%

Structure (SMILES): COC(=O)C(CCCN(C)CCCc1nc2cc(C)c(C)cc2[nH]1)(c1ccc(Br)cc1)C(C)C (stereo not drawn)
- inhibition [2]: 94.2%

Structure (SMILES): COC(=O)C(CCCN1CCN(Cc2ccc(F)cc2)CC1)(c1ccc(Br)cc1)C(C)C (stereo not drawn)
- inhibition [1]: 96.5%

Structure (SMILES): COC(=O)C(CCCN1CCN(Cc2cccc(C(F)(F)F)c2)CC1)(c1ccc(Br)cc1)C(C)C (stereo not drawn)
- inhibition [1]: 93%
- IC50 [3]: 280 nM

Structure (SMILES): COC(=O)C(CCCN1CCN(Cc2ccc(OC)cc2)CC1)(c1ccc(Br)cc1)C(C)C (stereo not drawn)
- inhibition [1]: 96%

Structure (SMILES): COC(=O)C(CCCN(C)CCCc1nc2ccccc2[nH]1)(c1ccc(OC)cc1)C(C)C (stereo not drawn)
- inhibition [1]: 93.5%

Structure (SMILES): COC(=O)C(CCCN1CCN(Cc2ccc(OC)c(OC)c2OC)CC1)(c1ccc(Br)cc1)C(C)C (stereo not drawn)
- inhibition [1]: 95.1%

Structure (SMILES): COC(=O)C(CCCN1CCN(c2ccccc2OC)CC1)(c1ccc(Br)cc1)C(C)C (stereo not drawn)
- inhibition [1]: 94.1%
- IC50 [3]: 95 nM

Structure (SMILES): CCOC(=O)C(CCCN(C)CCCc1nc2cc(C)c(C)cc2[nH]1)(c1ccccc1)C(C)C (stereo not drawn)
- inhibition [1]: 91.4%

Structure (SMILES): COC(=O)C(CCCN(C)CCCc1nc2cc(OC)ccc2[nH]1)(c1ccc(Br)cc1)C(C)C (stereo not drawn)
- inhibition [1]: 94.5%

Structure (SMILES): COC(=O)C(CCCN1CCN(Cc2ccccc2F)CC1)(c1ccc(Br)cc1)C(C)C (stereo not drawn)
- inhibition [1]: 90.4%

Structure (SMILES): COC(=O)C(CCCN(C)CCCc1nc2ccccc2[nH]1)(c1ccc(Br)cc1)C(C)C (stereo not drawn)
- inhibition [4]: 0%
- AUC(0-t) [5]: 973 ng·h/mL
- half-life [6]: 1 h
- AUC(0-t) [7]: 3900 ng·h/mL
- Cmax [8]: 274 ng/mL
- Kp [9]: 0.17
- Tmax [10]: 1 h
- IC50 [11]: 8.17 nM
- inhibition [1]: 96.9%
- Tmax [12]: 1 h
- Cmax [13]: 1620 ng/mL
- Ratio IC50 [14]: 21.8
- Selectivity Index [15]: > 1000
- Kp [16]: 0.25
- IC50 [17]: 178 nM

Structure (SMILES): CCOC(=O)C(CCCN(C)CCCc1nc2ccccc2[nH]1)(c1ccccc1)C(C)C (stereo not drawn)
- inhibition [1]: 98.3%
